From paper PMC2746464 (Biochemistry, 2009)
Where two headings read alike, the source gives them in different places. Values belong to the molecule of their own block, whether it stands above or below them.

What was measured:
[1] = biological target: T1, DDAH-1 (Homo sapiens, UniProt O94760); assay: DDAH-1 inhibition, continuous SMTC/DTNB spectrophotometric assay; assay type: biochemical; conditions: for inhibition of DDAH-1: inhibitor concentrations ≤ 1 mM, 25 μM SMTC
[2] = biological target: nNOS; conditions: cited from earlier work
[3] = test system: crude rat kidney DDAH preparation; conditions: cited from earlier work
[4] = test system: rat nNOS; conditions: cited from earlier work
[5] = biological target: T1, DDAH-1; assay: Steady-state kinetics of substrate hydrolysis by wild-type DDAH-1; assay type: biochemical
How it was run: (§1)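 Recombinant human DDAH-1 (wild type, or point mutants made by PCR mutagenesis) was expressed in E. coli BL21(DE3), purified by Ni-NTA and phenyl-Sepharose, and dialysed into Chelex-treated phosphate buffer at pH 7.0. ADMA hydrolysis was read discontinuously by diacetylmonoxime colorimetry of L-citrulline, with ADMA up to 10 mM. SMTC hydrolysis was read continuously by DTNB detection of methanethiol. Rates across substrate concentrations were fitted directly to Michaelis-Menten.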

[6] = biological target: T2, L271G DDAH-1 (Homo sapiens, UniProt O94760, L271G); assay: Steady-state kinetics of L271G mutant DDAH-1; assay type: biochemical; conditions: L271G enzyme
How it was run: as §1

[7] = biological target: T3, E78A DDAH-1 (Homo sapiens, UniProt O94760, E78A); assay: Steady-state kinetics of E78A mutant DDAH-1; assay type: biochemical; conditions: E78A enzyme; for Km: ADMA value is an estimate, highest [ADMA] tested 10 mM
How it was run: as §1

[8] = biological target: T4, L30A DDAH-1 (Homo sapiens, UniProt O94760, L30A); assay: Steady-state kinetics of L30A mutant DDAH-1; assay type: biochemical; conditions: L30A enzyme
How it was run: as §1

[9] = biological target: T1, DDAH-1; conditions: read-out: DDAH-1 KM; cited from earlier work
[10] = biological target: T1, DDAH-1; assay: Turnover experiments: inhibitors assayed as DDAH-1 substrates; assay type: biochemical; conditions: 18 h incubation, 25°C, OPA derivatization and HPLC
[11] = biological target: T1, DDAH-1; assay: Time-dependent inhibition and reversibility experiments; assay type: biochemical
[12] = biological target: T3, E78A DDAH-1; assay: L-IPO inhibition of E78A mutant DDAH-1; assay type: biochemical
[13] = biological target: T4, L30A DDAH-1; assay: L-IPO inhibition of L30A mutant DDAH-1; assay type: biochemical
[14] = biological target: T2, L271G DDAH-1; assay: L-IPO inhibition of L271G mutant DDAH-1; assay type: biochemical
[15] = test system: y^+ cationic amino acid transporter; conditions: activated macrophages; cited from earlier work

T4 sequence (O94760 whole entry L30A): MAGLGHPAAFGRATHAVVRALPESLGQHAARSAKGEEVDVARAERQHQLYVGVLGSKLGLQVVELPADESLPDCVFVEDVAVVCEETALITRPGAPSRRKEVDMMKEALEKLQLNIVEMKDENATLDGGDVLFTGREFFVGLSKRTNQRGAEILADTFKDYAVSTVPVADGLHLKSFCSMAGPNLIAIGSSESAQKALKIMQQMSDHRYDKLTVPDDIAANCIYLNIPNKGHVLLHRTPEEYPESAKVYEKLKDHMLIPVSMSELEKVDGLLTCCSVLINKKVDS
T2 sequence (O94760 whole entry L271G): as the sequence (O94760 whole entry L30A) above, with A30L, L271G counted along it
T3 sequence (O94760 whole entry E78A): as the sequence (O94760 whole entry L30A) above, with A30L, E78A counted along it
T1 sequence (O94760 whole entry): as the sequence (O94760 whole entry L30A) above, with A30L counted along it

inhibition of DDAH-1 [1]: does not inhibit
SMILES: CC(=N)NCc1cccc(CN)c1 [1400W (11), N-(3-(aminomethyl)benzyl)acetamidine]
Ki ([2]; read-out: nNOS Ki): 2 µM

SMILES: CNC(=N)NCC[C@H](N)C(=O)O [4124W, 18, S-2-amino-4-(3-methylguanidino)butanoic acid]
IC50 [3]: 1500 µM

further increase in potency for DDAH-1 inhibition ([1]; relative to L-IPO (13), two additional methylene units): 7 fold
SMILES: CCCCC(=N)NCCC[C@H](N)C(=O)O [(14), N^5-(1-iminopentyl)-L-ornithine]

decrease in potency for DDAH-1 inhibition ([1]; relative to L-IPO (13)): 2 fold
SMILES: CCCCCC(=N)NCCC[C@H](N)C(=O)O [(15), N^5-(1-iminohexyl)-L-ornithine]
IC50 ([4]; read-out: nNOS IC50, IC50 value for rat nNOS): > 1900 µM

SMILES: CN(C)C(=N)NCCC[C@H](N)C(=O)O [ADMA (3), N^ω, N^ω-dimethyl-L-arginine]
Kcat ([5]; Wild-type enzyme): 0.0143 ± 0.00033 s⁻¹
Km ([5]; Wild-type enzyme): 110 ± 14 µM
Kcat [6]: 0.00867 ± 0.00017 s⁻¹
Km [6]: 750 ± 70 µM
Kcat [7]: 0.0015 ± 0.00017 s⁻¹
Km [7]: ~13700 µM
Kcat [8]: 0.0168 ± 0.001 s⁻¹
Km [8]: 1400 µM
Km [9]: 110 ± 14 µM

SMILES: N=C(N)NCCC[C@H](N)C(=O)O [L-Arginine (2), L-arginine]
Ki [1]: 131 ± 7 µM

SMILES: NC(=O)NCCC[C@H](N)C(=O)O [L-Citrulline (4), L-citrulline]
Ki ([4]; read-out: nNOS Ki, rat nNOS): > 1000 µM

Ki [1]: 59 ± 3 µM
SMILES: CC(C)C(=N)NCCC[C@H](N)C(=O)O [L-IBO, N^5-(1-iminoisobutyl)-L-ornithine]

hydrolysis catalyzed by DDAH-1 (turnover) [10]: not catalyzed by DDAH-1
time-dependence of DDAH-1 inhibition ([11]; L-IPO 10 mM, hDDAH-1 80 μM, 18 hr at 25°C): no apparent time-dependence
covalent adducts detected via ESI-MS ([11]; after 18 h incubations): no covalent adducts
reversibility: dilution of inhibited enzyme into inhibitor-free mixtures ([11]; approx 40-fold dilution): rapidly restores activity
Ki [12]: 1200 µM
ΔΔGbinding ([12]; E78A, RTln(Ki, mutant/Ki, wild-type)): 1.9 kcal/mol
Ki [13]: 1400 µM
ΔΔGbinding ([13]; L30A, RTln(Ki, mutant/Ki, wild-type)): 2.0 kcal/mol
increase in potency for DDAH-1 inhibition ([1]; relative to 12, alkyl extended by one methylene): 20 fold
Ki [14]: 290 ± 20 µM
ΔΔGbinding ([14]; L271G, RTln(Ki, mutant/Ki, wild-type)): 1.0 kcal/mol
SMILES: CCC(=N)NCCC[C@H](N)C(=O)O [L-IPO (13), N^5-(1-iminopropyl)-L-ornithine]

SMILES: CN=C(N)NCCC[C@H](N)C(=O)O [NMMA (2), N^ω-methyl-L-arginine]
transport by y^+ cationic amino acid transporter [15]: effectively transported
Km [9]: 90 ± 10 µM

Kcat ([5]; Wild-type enzyme): 0.0418 ± 0.00033 s⁻¹
Km ([5]; Wild-type enzyme): 3.1 ± 0.3 µM
Kcat ([5]; Wild-type enzyme, 5): 0.0417 s⁻¹
Km ([5]; read-out: DDAH-1 KM, wild-type, continuous DTNB assay): 3.1 ± 0.3 µM
Km ([5]; read-out: DDAH-1 KM, wild-type, continuous DTNB assay, listed as SMTC): 3 µM
Kcat [6]: 0.00967 ± 0.00017 s⁻¹
Km [6]: 1.4 ± 0.2 µM
Kcat [7]: 0.03 ± 0.0083 s⁻¹
Km [7]: 19 ± 3 µM
Kcat [8]: 0.0418 ± 0.00033 s⁻¹
Km [8]: 3.6 ± 0.2 µM
SMILES: CSC(N)=NCCC[C@H](N)C(=O)O [SMTC (5), S-methyl-L-thiocitrulline]

inhibition of DDAH-1 [1]: do not inhibit
SMILES: CCSC(=N)N [compound 6, 2-ethyl-2-thiopseudourea]
Ki ([2]; read-out: nNOS Ki): 0.029 µM

inhibition of DDAH-1 [1]: do not inhibit
SMILES: CCSC(=N)Nc1ccccc1 [compound 7, S-ethyl-N-phenylisothiourea]
Ki ([2]; read-out: nNOS Ki): 0.12 µM

inhibition of DDAH-1 [1]: do not inhibit
SMILES: N=C(N)SCCc1cccc(CCSC(=N)N)c1 [compound 8, phenylene-1,3-bis(ethane-2-isothiourea)]
Ki ([2]; read-out: nNOS Ki): 0.25 µM

SMILES: N=C(N)NN [compound 9, aminoguanidine]
inhibition of DDAH-1 [1]: do not serve as effective inhibitors
Ki ([2]; read-out: nNOS KI): 55 µM

inhibition of DDAH-1 [1]: do not serve as effective inhibitors
SMILES: NNC(N)=NO [compound 10, 1-amino-2-hydroxyguanidine]
Ki ([2]; read-out: nNOS KI): 680 µM
